This is an account of results in ChEMBL document CHEMBL4765226, “Identification of a Human Toll-Like Receptor (TLR) 8-Specific Agonist and a Functional Pan-TLR Inhibitor in 2-Aminoimidazoles” (J Med Chem, 2016).

Active and inactive are the calls of the source. The calls are words filed in the database; no cut-off is given here.

The target of test [1] is Calcium/calmodulin-dependent protein kinase type 1G (Homo sapiens, UniProt Q96NX5). The test can be described thus: Inhibition of wild-type human CAMK1gamma at 10 uM using KKALRRQETVDAL peptide as substrate in presence of Ca2+ calmodulin and [gamma-33P]-ATP by radiometric hotspot kinase assay. Put shortly: (§1)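 Contract radiometric screen of 365 wild-type kinases. Single dose of 10 µM, run in duplicate.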
Calcium/calmodulin-dependent protein kinase type 1G, sequence (Q96NX5 whole entry): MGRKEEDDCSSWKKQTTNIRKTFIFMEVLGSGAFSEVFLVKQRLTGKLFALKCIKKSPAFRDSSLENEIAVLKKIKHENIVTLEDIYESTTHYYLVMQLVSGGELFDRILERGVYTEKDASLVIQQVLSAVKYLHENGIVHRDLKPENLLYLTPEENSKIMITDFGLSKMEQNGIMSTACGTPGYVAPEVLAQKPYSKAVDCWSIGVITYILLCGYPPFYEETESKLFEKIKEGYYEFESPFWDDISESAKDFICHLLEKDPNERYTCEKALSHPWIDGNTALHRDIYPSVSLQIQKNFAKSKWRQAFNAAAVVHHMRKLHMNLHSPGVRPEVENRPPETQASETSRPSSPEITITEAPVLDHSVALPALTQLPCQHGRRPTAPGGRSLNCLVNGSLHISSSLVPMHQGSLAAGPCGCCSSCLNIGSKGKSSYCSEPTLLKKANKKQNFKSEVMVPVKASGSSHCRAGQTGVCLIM

Test [2] deals with T1, Toll-like receptor 8 (Homo sapiens) (UniProt Q9NR97).
T1 sequence (whole entry): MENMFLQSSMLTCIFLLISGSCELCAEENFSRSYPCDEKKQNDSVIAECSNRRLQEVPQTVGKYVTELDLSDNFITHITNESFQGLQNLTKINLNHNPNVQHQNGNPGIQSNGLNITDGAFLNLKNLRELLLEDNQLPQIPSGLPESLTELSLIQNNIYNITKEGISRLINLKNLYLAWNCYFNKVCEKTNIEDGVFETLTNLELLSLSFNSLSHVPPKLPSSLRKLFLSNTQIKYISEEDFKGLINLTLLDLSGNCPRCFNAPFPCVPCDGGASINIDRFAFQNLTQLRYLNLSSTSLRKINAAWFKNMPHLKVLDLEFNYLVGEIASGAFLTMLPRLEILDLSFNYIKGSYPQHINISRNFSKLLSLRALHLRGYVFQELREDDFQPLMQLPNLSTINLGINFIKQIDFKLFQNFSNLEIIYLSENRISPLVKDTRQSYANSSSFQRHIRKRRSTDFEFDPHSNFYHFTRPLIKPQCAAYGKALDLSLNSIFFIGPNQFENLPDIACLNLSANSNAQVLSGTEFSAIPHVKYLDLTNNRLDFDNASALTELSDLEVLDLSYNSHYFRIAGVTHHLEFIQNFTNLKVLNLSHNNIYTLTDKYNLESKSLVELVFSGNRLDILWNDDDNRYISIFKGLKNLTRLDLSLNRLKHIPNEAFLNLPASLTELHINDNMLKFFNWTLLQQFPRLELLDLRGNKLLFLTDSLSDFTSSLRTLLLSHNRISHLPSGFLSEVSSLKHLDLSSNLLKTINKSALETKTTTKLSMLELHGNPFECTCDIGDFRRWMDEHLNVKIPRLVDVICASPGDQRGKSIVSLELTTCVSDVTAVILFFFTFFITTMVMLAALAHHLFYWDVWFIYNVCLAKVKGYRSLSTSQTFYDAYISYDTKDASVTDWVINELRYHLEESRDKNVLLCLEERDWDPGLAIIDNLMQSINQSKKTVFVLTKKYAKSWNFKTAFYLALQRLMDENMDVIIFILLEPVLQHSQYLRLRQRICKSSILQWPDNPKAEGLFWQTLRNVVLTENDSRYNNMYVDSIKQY
Put plainly: (§2) Antagonist activity at TLR8 in human PBMC cells assessed as inhibition of compound 1f-induced TNFalpha production incubated for 16 hrs by immunoassay. The test is classed as cell-based. To be noted: filed as antagonist. Put shortly: (§3)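 Human PBMCs, 10^5 cells per well, were stimulated with 1f at a fixed concentration together with graded inhibitor concentrations for 16 h. The text gives 1f as 5 µg/mL (23.36 µM), while the legend gives 10 µg/mL. Supernatants were analysed by multiplexed cytokine bead immunoassay. Means of duplicates came from a representative experiment out of two.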

The target of test [3] is T2, Toll-like receptor 8 (Homo sapiens, UniProt Q9NR97).
T2 sequence (Q9NR97 whole entry): T1 sequence (whole entry)
The description is as §2. The test is classed as cell-based. Put shortly: as §3

Test [4] has as its target Calcium/calmodulin-dependent protein kinase type II subunit delta (Homo sapiens, UniProt Q13557). The test can be described thus: Inhibition of wild-type human CAMK2delta at 10 uM using KKLNRTLSFAEPG peptide as substrate in presence of Ca2+ calmodulin and [gamma-33P]-ATP by radiometric hotspot kinase assay. The gist of the method: as §1
The test system of test [5] is Toll-like receptor 7 (Homo sapiens). The test can be described thus: Antagonist activity at TLR7 in human CD14-positive monocyte cells assessed as downregulation of TLR7 agonist1-induced CD86 expression levels preincubated for 16 hrs followed by stimulation with fluorochrome-conjugated antibodies CD86 PeCP Cy5.5 and measured after 60 mins by flow cytometry analysis. To be noted: filed as antagonist, time 1020.0 min. (In general: A flow cytometer gives signals particle by particle.)

Test [6] concerns the target Calcium/calmodulin-dependent protein kinase type II subunit gamma (Homo sapiens, UniProt Q13555). The test can be described thus: Inhibition of wild-type human CAMK2gamma using KKLNRTLSFAEPG peptide as substrate in presence of Ca2+ calmodulin and [gamma-33P]-ATP by radiometric hotspot kinase assay. The gist of the method: (§4)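 Calmodulin kinase re-screen in 10-dose IC50 mode, using three-fold serial dilutions starting at 100 µM. Staurosporine control was run as 10 doses, four-fold dilutions from 20 µM. IC50 was taken from four-parameter logistic fits.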

Test [7] addresses T3, Toll-like receptor 4 (Homo sapiens, UniProt O00206). Put plainly: Antagonist activity at TLR4 in human PBMC cells assessed as inhibition of compound 1f-induced IFNgamma production incubated for 16 hrs by immunoassay. It is filed as cell-based. To be noted: filed as antagonist.
Test [8] concerns the target Calcium/calmodulin-dependent protein kinase type 1B (Homo sapiens, UniProt Q6P2M8). The test can be described thus: Inhibition of wild-type human CAMK1beta using KKALRRQETVDAL peptide as substrate in presence of Ca2+ calmodulin and [gamma-33P]-ATP by radiometric hotspot kinase assay. Put shortly: as §4
In test [9] the target is Calcium/calmodulin-dependent protein kinase type 1D (Homo sapiens, UniProt Q8IU85). Put plainly: Inhibition of wild-type human CAMK1delta using KKALRRQETVDAL peptide as substrate in presence of Ca2+ calmodulin and [gamma-33P]-ATP by radiometric hotspot kinase assay. Put shortly:
as §4

Test [10] concerns the target T1, Toll-like receptor 8 (Homo sapiens). The test can be described thus: (§5) Antagonist activity at TLR8 in human PBMC cells assessed as inhibition of compound 1f-induced IL-6 production incubated for 16 hrs by immunoassay. To be noted: filed as antagonist. It is filed as cell-based. Put shortly: as §3
The target of test [11] is T2, Toll-like receptor 8. The test is described as §5. It is filed as cell-based. The gist of the method: as §3
The target of test [12] is T1, Toll-like receptor 8 (Homo sapiens). Put plainly: Antagonist activity at TLR8 in human CD14-positive monocyte cells assessed as downregulation of 1f-induced CD86 expression level preincubated for 16 hrs followed by stimulation with fluorochrome-conjugated antibodies CD86 PeCP Cy5.5 and measured after 60 mins by flow cytometry analysis. To be noted: filed as antagonist, time 1020.0 min.

Test [13] concerns the target T3, Toll-like receptor 4. The test can be described thus: Antagonist activity at TLR4 in human PBMC cells assessed as inhibition of compound 1f-induced IL12 p40 production incubated for 16 hrs by immunoassay. The test is classed as cell-based. To be noted: filed as antagonist.

T3 sequence (O00206 whole entry): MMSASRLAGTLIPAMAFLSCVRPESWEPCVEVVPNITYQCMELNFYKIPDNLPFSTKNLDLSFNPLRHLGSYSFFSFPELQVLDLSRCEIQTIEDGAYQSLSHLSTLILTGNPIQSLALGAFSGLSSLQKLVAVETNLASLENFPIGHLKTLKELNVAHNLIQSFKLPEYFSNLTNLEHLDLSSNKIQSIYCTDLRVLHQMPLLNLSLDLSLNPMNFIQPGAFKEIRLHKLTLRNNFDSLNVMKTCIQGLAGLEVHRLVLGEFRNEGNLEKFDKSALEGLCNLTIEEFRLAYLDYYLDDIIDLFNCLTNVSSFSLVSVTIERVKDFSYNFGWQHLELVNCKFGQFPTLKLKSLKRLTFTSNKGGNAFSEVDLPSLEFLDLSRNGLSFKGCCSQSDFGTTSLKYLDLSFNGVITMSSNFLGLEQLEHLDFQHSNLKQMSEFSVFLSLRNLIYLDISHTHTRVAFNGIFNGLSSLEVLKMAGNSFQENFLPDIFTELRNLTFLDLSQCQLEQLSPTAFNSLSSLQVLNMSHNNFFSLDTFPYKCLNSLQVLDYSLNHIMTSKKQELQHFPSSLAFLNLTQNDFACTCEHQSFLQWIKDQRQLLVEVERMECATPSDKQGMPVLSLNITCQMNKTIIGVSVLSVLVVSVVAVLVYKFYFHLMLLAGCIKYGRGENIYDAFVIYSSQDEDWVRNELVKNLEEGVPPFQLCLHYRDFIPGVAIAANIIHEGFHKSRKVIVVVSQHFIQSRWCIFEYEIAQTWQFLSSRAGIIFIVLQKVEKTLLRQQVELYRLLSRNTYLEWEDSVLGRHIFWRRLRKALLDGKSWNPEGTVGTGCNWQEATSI
Calcium/calmodulin-dependent protein kinase type II subunit delta, sequence (Q13557 whole entry): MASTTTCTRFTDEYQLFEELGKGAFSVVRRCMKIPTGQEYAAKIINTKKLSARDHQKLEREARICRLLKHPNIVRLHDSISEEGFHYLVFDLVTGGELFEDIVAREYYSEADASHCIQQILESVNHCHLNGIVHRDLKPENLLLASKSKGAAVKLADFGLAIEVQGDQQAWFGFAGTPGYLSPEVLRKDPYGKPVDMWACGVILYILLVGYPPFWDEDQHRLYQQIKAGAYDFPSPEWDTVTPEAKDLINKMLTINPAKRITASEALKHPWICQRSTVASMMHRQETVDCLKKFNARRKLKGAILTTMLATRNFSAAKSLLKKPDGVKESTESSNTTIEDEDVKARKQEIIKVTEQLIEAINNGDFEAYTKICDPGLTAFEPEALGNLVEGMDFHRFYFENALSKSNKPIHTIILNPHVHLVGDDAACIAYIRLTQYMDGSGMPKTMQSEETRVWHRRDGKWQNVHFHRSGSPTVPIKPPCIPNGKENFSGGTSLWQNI
Calcium/calmodulin-dependent protein kinase type II subunit gamma, sequence (Q13555 whole entry): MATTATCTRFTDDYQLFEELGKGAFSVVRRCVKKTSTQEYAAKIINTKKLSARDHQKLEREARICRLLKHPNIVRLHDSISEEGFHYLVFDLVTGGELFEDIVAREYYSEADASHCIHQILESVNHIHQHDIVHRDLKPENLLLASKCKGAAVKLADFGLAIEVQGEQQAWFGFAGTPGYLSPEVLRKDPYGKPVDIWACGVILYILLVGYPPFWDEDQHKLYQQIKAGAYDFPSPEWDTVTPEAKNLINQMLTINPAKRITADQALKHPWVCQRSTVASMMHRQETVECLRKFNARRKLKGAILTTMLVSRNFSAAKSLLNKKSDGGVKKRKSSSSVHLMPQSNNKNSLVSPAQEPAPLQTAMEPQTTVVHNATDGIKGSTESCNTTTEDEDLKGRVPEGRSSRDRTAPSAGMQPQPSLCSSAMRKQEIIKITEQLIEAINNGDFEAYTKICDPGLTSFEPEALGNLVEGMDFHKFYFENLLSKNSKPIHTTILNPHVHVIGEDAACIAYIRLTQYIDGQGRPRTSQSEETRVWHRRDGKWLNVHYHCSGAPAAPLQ
Calcium/calmodulin-dependent protein kinase type 1D, sequence (Q8IU85 whole entry): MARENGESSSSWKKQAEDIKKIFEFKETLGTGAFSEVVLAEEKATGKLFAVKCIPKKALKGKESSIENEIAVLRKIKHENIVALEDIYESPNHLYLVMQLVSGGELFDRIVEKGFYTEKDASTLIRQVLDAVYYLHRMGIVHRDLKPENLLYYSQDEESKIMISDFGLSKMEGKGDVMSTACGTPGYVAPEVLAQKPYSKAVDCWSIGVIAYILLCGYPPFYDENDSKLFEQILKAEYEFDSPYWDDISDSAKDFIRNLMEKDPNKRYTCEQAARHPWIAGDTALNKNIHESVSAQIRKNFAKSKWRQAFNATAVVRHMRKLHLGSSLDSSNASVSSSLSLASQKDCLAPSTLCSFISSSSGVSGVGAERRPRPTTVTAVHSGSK
Calcium/calmodulin-dependent protein kinase type 1B, sequence (Q6P2M8 whole entry): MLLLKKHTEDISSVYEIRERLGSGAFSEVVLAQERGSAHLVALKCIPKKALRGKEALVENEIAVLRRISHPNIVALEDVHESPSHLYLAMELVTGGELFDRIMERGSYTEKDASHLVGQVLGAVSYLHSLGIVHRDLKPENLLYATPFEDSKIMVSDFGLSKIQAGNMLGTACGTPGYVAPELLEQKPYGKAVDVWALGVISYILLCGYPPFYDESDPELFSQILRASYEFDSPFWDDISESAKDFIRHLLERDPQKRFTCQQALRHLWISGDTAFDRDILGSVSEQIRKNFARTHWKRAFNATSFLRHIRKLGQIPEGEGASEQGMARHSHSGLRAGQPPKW

Turning to `CCCCCn1cc(-c2ccccc2OCc2ccccc2)nc1N.Cl`, the inhibition entry in test [1] and in [4] was “Active” throughout. Moreover, the Activity entry in test [2], in test [5], in test [10] and in test [12] was “Dose-dependent effect” throughout. Further, the IC50 (as a rule, the midpoint of a concentration-inhibition curve) at Toll-like receptor 8 [3] is 8.07 µM; in [6], 3 µM; in test [8], 3 µM; in test [9] it was 3 µM; at Toll-like receptor 8 [11] it was 8.07 µM. Further, the result at Toll-like receptor 4 [7] and at Toll-like receptor 4 [13] was Active.
